Compound activity deposited in PubChem BioAssay by several laboratories.
Hits are enriched below; roughly 2.5% of the tested compounds scored in any of these assays.
H9c2 TAG inh = triacylglycerol accumulation inhibition; H9c2 cells, Nile Red lipid (TAG) fluorescence; cells loaded with 200 µM oleic acid; inhibition, % at 12.5 µM; 230,000 compounds, 0.66% hits; AID 651582;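 active = pattern-corrected inhibition of lipid staining of at least 50% with the nuclear-stain viability signal not falling by more than 50%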
SMARCA2 activ = increases SMARCA2 function in MMTV reporter cells. MG213 cells, MMTV-luciferase reporter, dexamethasone, overnight. AID 652017. activation, % at 9.1 µM. 370,000 compounds, 1% hits; in the data active = activation above about 7.8%
SR-BI DiI inh = blocks mouse SR-BI lipid uptake from DiI-HDL; Q61009; ldlA[mSR-BI] CHO cells, DiI-HDL uptake fluorescence, 3 h; inhibition, % at 12.5 µM; 320,000 compounds, 0.96% hits; AID 488896;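 active = mean replicate inhibition of at least 70% and a set share of replicates each scoring 70 or more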
Target sequence (Q61009 whole entry, looked up): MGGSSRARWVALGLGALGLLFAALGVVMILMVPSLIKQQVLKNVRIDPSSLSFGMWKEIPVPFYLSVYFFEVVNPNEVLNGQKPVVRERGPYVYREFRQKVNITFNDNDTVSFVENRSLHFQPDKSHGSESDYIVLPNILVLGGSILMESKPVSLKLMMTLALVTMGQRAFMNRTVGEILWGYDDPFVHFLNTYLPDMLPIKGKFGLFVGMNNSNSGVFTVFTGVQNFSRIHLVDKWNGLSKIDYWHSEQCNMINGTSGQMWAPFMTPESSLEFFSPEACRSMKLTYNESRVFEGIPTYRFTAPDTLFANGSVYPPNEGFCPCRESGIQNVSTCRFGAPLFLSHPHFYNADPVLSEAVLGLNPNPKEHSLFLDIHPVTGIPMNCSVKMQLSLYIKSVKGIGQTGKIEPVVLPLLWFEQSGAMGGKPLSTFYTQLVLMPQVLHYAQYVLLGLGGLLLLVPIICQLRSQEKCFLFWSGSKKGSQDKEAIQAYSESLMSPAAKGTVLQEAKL
SR-BI uptake up = activators of SR-BI mediated HDL lipid uptake; 320,000 compounds, 0.096% hits; AID 504775; CHO ldlA[mSR-BI] cells, DiI-HDL uptake fluorescence, 3 h; 100 = double the neutral-control signal; activation, % at 12.5 µM;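 active = mean replicate activation of at least 60% and every replicate at or above 60%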
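Assay system: CHO ldlA[mSR-BI] cells, LDL receptor-null, SR-BI overexpressing; medium: Ham's F12 with 0.5% BSA, HEPES 25 mM, pH 7.4; also added: DiI-HDL 10 µg/mL; timing: 3 h uptake period with compound, 37 °C; signal: DiI fluorescence, bottom read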
Vif imaging = blocks HIV Vif function; HEK293T cells, Vif self-association by quenched fluorescence, imaging, 24 h; inhibition, % at 7.49 µM; 340,000 compounds, 0.35% hits; in the data active = inhibition above about 50%, passing the limit was not always enough
SMARCA2 conf = confirmation of SMARCA2 (BRM) function activators; shares compounds with SMARCA2 activ; MG213 cells, MMTV-luciferase with dexamethasone, luminescence, overnight; MG213 cells expressing E1A, Rb sequestered; DMSO wells 0%, reference activator 100%; activation, % at 9.1 µM; 3,500 compounds, 30% hits; AID 652260;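 active = activation above its plate's cutoff, the mean activation of tested wells plus 3 SD, cut at about 7.9% in these data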
GAL4-VP16 Luc = GAL4-VP16 reporter activation counter-screen; activation, % at 9.1 µM; shares compounds with SMARCA2 activ; 3,500 compounds, 41% hits; HEK293 GAL4-VP16 pG5luc reporter, luciferase luminescence; scaled: DMSO wells 0%, SAHA wells 100%; AID 686939;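 active = activation above the solvent-only control well mean plus 3 SD, averaged across control plates, cut at about 5.2% in these data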
Large screens that a line does not name were inactive (follow-up assays come after a bar, where shown).

CC(C)NCCCCOc1cccc(Br)c1	none (no result: H9c2 TAG inh)
C/C(CCc1ccc2c(c1)OCO2)=N\N=C1\NC(=O)CC(C(=O)Nc2ccc(Cl)cc2)S1 (stereo not given)	SMARCA2 activ 11 (no result: H9c2 TAG inh, Vif imaging) | SMARCA2 conf inactive | GAL4-VP16 Luc inactive
COc1ccc(Nc2nc(OC)nc(N3CCOCC3)n2)cc1	none
CCC(Cc1ccccc1)NS(=O)(=O)c1csc(C(N)=O)c1 (stereo not given)	none (no result: H9c2 TAG inh)
COc1ccc(-c2ccc(SCC(=O)N3c4ccccc4CC3C)nn2)cc1OC (stereo not given)	SMARCA2 activ 13 (no result: H9c2 TAG inh) | SMARCA2 conf inactive | GAL4-VP16 Luc inactive
CN(c1cccnc1)c1ccc(NC(=O)Cc2c[nH]c3ccccc23)cc1Br	none (no result: H9c2 TAG inh, SR-BI DiI inh, SR-BI uptake up, Vif imaging)
O=C(/C=C/c1ccco1)N1CCc2ccccc21	SMARCA2 activ 9.6 | SMARCA2 conf 17 | GAL4-VP16 Luc 10.0
CCCCC(=O)Nc1ccc2c(c1)nc1n2CCSC1	SMARCA2 activ 8.1 | SMARCA2 conf 8.0 | GAL4-VP16 Luc 5.8
CCn1cc(C(=O)O)c(=O)c2cc(F)c(N3CCN(C(=S)NC(=O)c4ccccc4Cl)CC3)cc21	SMARCA2 activ 9.1 | SMARCA2 conf inactive | GAL4-VP16 Luc inactive
Cc1ccc(-n2c(SCC(=O)Nc3ccc(Oc4ccccc4)cc3)nnc2-c2cccc(C)c2)cc1	none (no result: H9c2 TAG inh, SR-BI DiI inh, SR-BI uptake up, Vif imaging)
Cc1cccnc1NC(=O)c1sc2ccccc2c1Cl	SMARCA2 activ 8.5 | SMARCA2 conf 18 | GAL4-VP16 Luc 7.8
Cc1ccc(C)c(NC(=O)CSc2nccn2Cc2ccco2)c1	none
COCc1nnc(NC(=O)c2sc3ccccc3c2Cl)s1	SMARCA2 activ 9.8 | SMARCA2 conf 17 | GAL4-VP16 Luc 7.5
Cc1cccc(C(=O)OCC(=O)NCC2CCCO2)c1O (stereo not given)	SMARCA2 activ 9.2 | SMARCA2 conf inactive | GAL4-VP16 Luc inactive
CC(=O)NC(c1ccco1)c1cc(Cl)c2cccnc2c1O (stereo not given)	none (no result: SR-BI DiI inh, SR-BI uptake up)
O=C(NN=C1CCCC1)c1cccc(O)c1	SMARCA2 activ 8.9 | SMARCA2 conf inactive | GAL4-VP16 Luc inactive
Cc1ccc(N2CC(C(=O)Nc3ccncc3)CC2=O)cc1 (stereo not given)	none (no result: H9c2 TAG inh)
c1ccc(CSc2nnc(NC3CCCCC3)s2)cc1	SMARCA2 activ 16 (no result: SR-BI DiI inh, SR-BI uptake up) | SMARCA2 conf inactive | GAL4-VP16 Luc 8.6
CN(C)c1ccc(/C=C/C(=O)c2ccccc2)cc1[N+](=O)[O-]	SMARCA2 activ 9.3 (no result: H9c2 TAG inh) | SMARCA2 conf inactive | GAL4-VP16 Luc inactive
S=C1NC2=C(CCCC2=C2SCCCS2)C(c2ccccc2)N1 (stereo not given)	none
O=C(CCC1CCCCC1)NCCN1C2=NC[C@H](Cc3ccccc3)N2C[C@H]1Cc1ccc(O)cc1	none (no result: H9c2 TAG inh, Vif imaging)
Cc1cc(/C=N/NC(=O)c2ccsc2)c(C)n1-c1cnccn1	SMARCA2 activ 8.0 | SMARCA2 conf inactive | GAL4-VP16 Luc inactive
CC(C)OC(=O)c1ccc(N2C(=O)C3CC=CCC3C2=O)cc1 (stereo not given)	SMARCA2 activ 8.8 (no result: Vif imaging) | SMARCA2 conf inactive | GAL4-VP16 Luc inactive
C[C@H]1COc2cccc(NCCO)c2S(=O)(=O)N1	none (no result: H9c2 TAG inh, SR-BI DiI inh, SR-BI uptake up, Vif imaging)
COC(=O)c1sc2nc(-c3ccco3)ccc2c1N	SMARCA2 activ 8.0 | SMARCA2 conf 14 | GAL4-VP16 Luc 6.5
Cc1nc(CNS(=O)(=O)c2ccc(F)cc2)cs1	SMARCA2 activ 8.4 (no result: H9c2 TAG inh) | SMARCA2 conf inactive | GAL4-VP16 Luc inactive
COCCCNC(=O)C[C@H]1C[C@H](C(=O)N2CCOCC2)[C@@]2(CCC3CCCC3)c3[nH]c4ccc(Cl)cc4c3CCN2C1=O	SMARCA2 activ 10 (no result: Vif imaging) | SMARCA2 conf inactive | GAL4-VP16 Luc inactive
O=C(C(=O)N1CCC(CNS(=O)(=O)c2ccc(OC(F)(F)F)cc2)CC1)c1cc2ccccc2o1	none (no result: H9c2 TAG inh, SR-BI DiI inh, SR-BI uptake up, Vif imaging)
N#CCC1(O)C(=O)Nc2ccccc21 (stereo not given)	none (no result: H9c2 TAG inh, SR-BI DiI inh, SR-BI uptake up, Vif imaging)
CC(C)S(=O)(=O)N[C@@H]1c2cc3c(cc2[C@H](c2ccccc2)[C@H]1C)OCO3	none (no result: H9c2 TAG inh, SR-BI DiI inh, SR-BI uptake up, Vif imaging)
CC(C)C[C@H]1COc2cccc(N3CCCC3)c2S(=O)(=O)N1	none (no result: H9c2 TAG inh, SR-BI DiI inh, SR-BI uptake up, Vif imaging)
COc1cccc(C(=O)NCC2CCN(C(=O)C(=O)c3cc4ccccc4o3)CC2)c1	none (no result: H9c2 TAG inh, SR-BI DiI inh, SR-BI uptake up, Vif imaging)
Nc1[nH]c2cc(C(F)(F)F)ccc2c1C(=O)NC1CCCCC1	none (no result: H9c2 TAG inh, SR-BI DiI inh, SR-BI uptake up, Vif imaging)
Cc1ccc(NC(=O)c2ccc(OC(=O)C(C)Oc3ccc(Cl)cc3C)cc2)cc1 (stereo not given)	SMARCA2 activ 11 (no result: H9c2 TAG inh) | SMARCA2 conf 8.0 | GAL4-VP16 Luc inactive
